From ChEMBL document CHEMBL2176901, “Pyrrolo[3,4-h]quinolinones a new class of photochemotherapeutic agents” (Bioorg Med Chem, 2011)

Columns and labels:
Assay type in all cases: functional, cell-based
Jurkat [1] = assay: Phototoxicity in 3.75 J/cm'2 UV-A irradiated human Jurkat cells after 72 hrs by MTT assay; conditions: light or radiation study
Summary of the method: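 Jurkat cells (8 × 10³/well) in RPMI-1640 with 10% FBS, held 18 h at 37 °C, 5% CO2. Compound stock in DMSO was diluted in HBSS pH 7.2 and added for 30 min at 37 °C. Cells were UV-A irradiated (lamp mainly 365 nm, 4.0 mW/cm²), then returned to medium for 72 h. MTT readout. IC50 is the mean ± SEM of three experiences.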

LoVo [2] = assay: Phototoxicity in 3.75 J/cm'2 UV-A irradiated human LoVo cells after 72 hrs by MTT assay; conditions: light or radiation study
Summary of the method: (§1)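 Seeded at 5 × 10³ cells/well with 10% FBS: MCF-7 and NCTC-2544 in DMEM, LoVo in Ham's F12. Pre-incubated 18 h at 37 °C, 5% CO2. Compound (DMSO stock diluted in HBSS pH 7.2) was applied for 30 min at 37 °C, then UV-A irradiation (mainly 365 nm, 4.0 mW/cm²). Medium was restored for 72 h before MTT. IC50 is the mean ± SEM of three experiences.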

[3] = Phototoxicity in 3.75 J/cm'2 UV-A irradiated human NCTC-2544 cells after 72 hrs by MTT assay; conditions: NCTC-2544, light or radiation study; summary of the method: as §1
Jurkat [4] = assay: Phototoxicity in 2.5 J/cm'2 UV-A irradiated human Jurkat cells after 72 hrs by MTT assay; conditions: light or radiation study
Summary of the method: (§2)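 HL-60 and Jurkat (8×10³/well, RPMI-1640) and MCF-7, LoVo, NCTC-2544 (5×10³/well; DMEM or Ham's F12) preincubated 18 h at 37 °C, 5% CO₂. Compound in DMSO diluted in HBSS pH 7.2, 30 min at 37 °C, then UV-A at 2.5 or 3.75 J/cm². Medium replaced, 72 h incubation, MTT read-out. IC50 as mean ± SEM of three experiments.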

LoVo [5] = assay: Phototoxicity in 2.5 J/cm'2 UV-A irradiated human LoVo cells after 72 hrs by MTT assay; conditions: light or radiation study; summary of the method: as §2
HL-60 [6] = assay: Phototoxicity in 2.5 J/cm'2 UV-A irradiated human HL60 cells after 72 hrs by MTT assay; conditions: HL-60, light or radiation study; summary of the method: as §2
[7] = Phototoxicity in 2.5 J/cm'2 UV-A irradiated human NCTC-2544 cells after 72 hrs by MTT assay; conditions: NCTC-2544, light or radiation study; summary of the method: as §2
HL-60 [8] = assay: Phototoxicity in 3.75 J/cm'2 UV-A irradiated human HL60 cells after 72 hrs by MTT assay; conditions: HL-60, light or radiation study; summary of the method: as §2
MCF7 [9] = assay: Phototoxicity in 3.75 J/cm'2 UV-A irradiated human MCF7 cells after 72 hrs by MTT assay; conditions: MCF7, light or radiation study; summary of the method: as §1
MCF7 [10] = assay: Phototoxicity in 2.5 J/cm'2 UV-A irradiated human MCF7 cells after 72 hrs by MTT assay; conditions: MCF7, light or radiation study; summary of the method: as §2

For `Cc1c2c(c(C(=O)O)n1C)CCc1cc(S(=O)(=O)c3ccccc3)c(=O)[nH]c1-2`, the IC50 (Jurkat [1]) was greater than 20 µM, the IC50 (LoVo [2]) was greater than 20 µM and the IC50 [3] was greater than 20 µM. The IC50 (Jurkat [4]) was greater than 20 µM, the IC50 (LoVo [5]) was greater than 20 µM and the IC50 (HL-60 [6]) was greater than 20 µM. The IC50 [7] was greater than 20 µM, the IC50 (HL-60 [8]) was greater than 20 µM and the IC50 (MCF7 [9]) was greater than 20 µM. It also gave an IC50 (MCF7 [10]) greater than 20 µM.

`O=c1[nH]c2c(cc1S(=O)(=O)c1ccccc1)CCc1cn(-c3ccccc3)cc1-2` showed an IC50 (Jurkat [1]) of 7.4 µM, an IC50 (LoVo [2]) greater than 20 µM and an IC50 [3] greater than 20 µM. The IC50 (Jurkat [4]) was greater than 20 µM, the IC50 (LoVo [5]) was greater than 20 µM and the IC50 (HL-60 [6]) was 12.2 µM. For the same molecule, the IC50 [7] was greater than 20 µM, the IC50 (HL-60 [8]) was 8 µM and the IC50 (MCF7 [9]) was greater than 20 µM. It also gave an IC50 (MCF7 [10]) greater than 20 µM.

Molecule `COc1nc2c(cc1S(=O)(=O)c1ccccc1)CCc1cn(Cc3ccccc3)cc1-2` has an IC50 (Jurkat [1]) of 6.3 µM, an IC50 (LoVo [2]) of 8.7 µM and an IC50 [3] of 9.6 µM. The IC50 (Jurkat [4]) was 8.5 µM, the IC50 (LoVo [5]) was 9.9 µM and the IC50 (HL-60 [6]) was 8.3 µM. The IC50 [7] was 15.3 µM, the IC50 (HL-60 [8]) was 7.3 µM and the IC50 (MCF7 [9]) was 7.5 µM. The IC50 (MCF7 [10]) was 10 µM.

`Cc1[nH]c(C(=O)O)c2c1-c1[nH]c(=O)c(S(=O)(=O)c3ccccc3)cc1CC2` showed an IC50 (Jurkat [1]) greater than 20 µM, an IC50 (LoVo [2]) greater than 20 µM and an IC50 [3] greater than 20 µM. For the same molecule, the IC50 (Jurkat [4]) was greater than 20 µM, the IC50 (LoVo [5]) was greater than 20 µM and the IC50 (HL-60 [6]) was greater than 20 µM. The IC50 [7] was greater than 20 µM, the IC50 (HL-60 [8]) was greater than 20 µM and the IC50 (MCF7 [9]) was greater than 20 µM. For the same molecule, the IC50 (MCF7 [10]) was greater than 20 µM.

In the case of `O=c1[nH]c2c(cc1S(=O)(=O)c1ccccc1)CCc1cn(Cc3ccccc3)cc1-2`, the IC50 (Jurkat [1]) is reported as greater than 20 µM, the IC50 (LoVo [2]) is reported as greater than 20 µM and the IC50 [3] is reported as greater than 20 µM. For the same molecule, the IC50 (Jurkat [4]) was greater than 20 µM, the IC50 (LoVo [5]) was greater than 20 µM and the IC50 (HL-60 [6]) was greater than 20 µM. It also gave an IC50 [7] greater than 20 µM, an IC50 (HL-60 [8]) of 14.5 µM and an IC50 (MCF7 [9]) greater than 20 µM. It also gave an IC50 (MCF7 [10]) greater than 20 µM.

With `Cn1c2c(cc(S(=O)(=O)c3ccccc3)c1=O)CCc1cn(Cc3ccccc3)cc1-2` the IC50 (Jurkat [1]) was 2.5 µM, the IC50 (LoVo [2]) was 2.8 µM and the IC50 [3] was 5.8 µM. For the same molecule, the IC50 (Jurkat [4]) was 3.6 µM, the IC50 (LoVo [5]) was 3.9 µM and the IC50 (HL-60 [6]) was 4.4 µM. For the same molecule, the IC50 [7] was 8.2 µM, the IC50 (HL-60 [8]) was 2.8 µM and the IC50 (MCF7 [9]) was 3.7 µM. The IC50 (MCF7 [10]) was 6.6 µM.

Molecule `Cc1c2c(c(C(=O)O)n1Cc1ccccc1)CCc1cc(S(=O)(=O)c3ccccc3)c(=O)[nH]c1-2` has an IC50 (Jurkat [1]) greater than 20 µM, an IC50 (LoVo [2]) greater than 20 µM and an IC50 [3] greater than 20 µM. It also gave an IC50 (Jurkat [4]) greater than 20 µM, an IC50 (LoVo [5]) greater than 20 µM and an IC50 (HL-60 [6]) greater than 20 µM. The IC50 [7] was greater than 20 µM, the IC50 (HL-60 [8]) was greater than 20 µM and the IC50 (MCF7 [9]) was greater than 20 µM. For the same molecule, the IC50 (MCF7 [10]) was greater than 20 µM.

`Cn1cc2c(c1)-c1c(cc(S(=O)(=O)c3ccccc3)c(=O)n1C)CC2` showed an IC50 (Jurkat [1]) greater than 20 µM, an IC50 (LoVo [2]) greater than 20 µM and an IC50 [3] greater than 20 µM. The IC50 (Jurkat [4]) was greater than 20 µM, the IC50 (LoVo [5]) was greater than 20 µM and the IC50 (HL-60 [6]) was greater than 20 µM. The IC50 [7] was greater than 20 µM, the IC50 (HL-60 [8]) was greater than 20 µM and the IC50 (MCF7 [9]) was greater than 20 µM. It also gave an IC50 (MCF7 [10]) greater than 20 µM.

With `CCOC(=O)c1c2c(c(C)n1Cc1ccccc1)-c1c(cc(S(=O)(=O)c3ccccc3)c(=O)n1C)CC2` the IC50 (Jurkat [1]) was 1.3 µM, the IC50 (LoVo [2]) was 8.7 µM and the IC50 [3] was 14.3 µM. The IC50 (Jurkat [4]) was 2.9 µM, the IC50 (LoVo [5]) was 12.1 µM and the IC50 (HL-60 [6]) was 5.4 µM. It also gave an IC50 [7] greater than 20 µM, an IC50 (HL-60 [8]) of 2.6 µM and an IC50 (MCF7 [9]) of 14.4 µM. For the same molecule, the IC50 (MCF7 [10]) was greater than 20 µM.

`CCOC(=O)c1c2c(c(C)n1C)-c1[nH]c(=O)c(S(=O)(=O)c3ccccc3)cc1CC2` gave an IC50 (Jurkat [1]) of 1.4 µM, an IC50 (LoVo [2]) of 4 µM and an IC50 [3] of 6.2 µM. It also gave an IC50 (Jurkat [4]) of 2 µM, an IC50 (LoVo [5]) of 7.9 µM and an IC50 (HL-60 [6]) of 3.6 µM. It also gave an IC50 [7] of 10.1 µM, an IC50 (HL-60 [8]) of 1.8 µM and an IC50 (MCF7 [9]) of 5.1 µM. It also gave an IC50 (MCF7 [10]) of 10 µM.

`Cn1cc2c(c1)-c1[nH]c(=O)c(S(=O)(=O)c3ccccc3)cc1CC2` gave an IC50 (Jurkat [1]) greater than 20 µM, an IC50 (LoVo [2]) greater than 20 µM and an IC50 [3] greater than 20 µM. The IC50 (Jurkat [4]) was greater than 20 µM, the IC50 (LoVo [5]) was greater than 20 µM and the IC50 (HL-60 [6]) was greater than 20 µM. The IC50 [7] was greater than 20 µM, the IC50 (HL-60 [8]) was 5.6 µM and the IC50 (MCF7 [9]) was greater than 20 µM. For the same molecule, the IC50 (MCF7 [10]) was greater than 20 µM.

For `Cn1c2c(cc(S(=O)(=O)c3ccccc3)c1=O)CCc1cn(-c3ccccc3)cc1-2`, the IC50 (Jurkat [1]) was greater than 20 µM, the IC50 (LoVo [2]) was greater than 20 µM and the IC50 [3] was greater than 20 µM. It also gave an IC50 (Jurkat [4]) greater than 20 µM, an IC50 (LoVo [5]) greater than 20 µM and an IC50 (HL-60 [6]) greater than 20 µM. It also gave an IC50 [7] greater than 20 µM, an IC50 (HL-60 [8]) greater than 20 µM and an IC50 (MCF7 [9]) greater than 20 µM. It also gave an IC50 (MCF7 [10]) greater than 20 µM.

In the case of `Cc1c2c(cn1C)CCc1cc(S(=O)(=O)c3ccccc3)c(=O)[nH]c1-2`, the IC50 (Jurkat [1]) is reported as greater than 20 µM, the IC50 (LoVo [2]) is reported as greater than 20 µM and the IC50 [3] is reported as greater than 20 µM. For the same molecule, the IC50 (Jurkat [4]) was greater than 20 µM, the IC50 (LoVo [5]) was greater than 20 µM and the IC50 (HL-60 [6]) was greater than 20 µM. For the same molecule, the IC50 [7] was greater than 20 µM, the IC50 (HL-60 [8]) was greater than 20 µM and the IC50 (MCF7 [9]) was greater than 20 µM. The IC50 (MCF7 [10]) was greater than 20 µM.

Work on `CCOC(=O)c1[nH]c(C)c2c1CCc1cc(S(=O)(=O)c3ccccc3)c(=O)n(C)c1-2` yielded an IC50 (Jurkat [1]) of 12.5 µM, an IC50 (LoVo [2]) of 13.2 µM and an IC50 [3] greater than 20 µM. It also gave an IC50 (Jurkat [4]) greater than 20 µM, an IC50 (LoVo [5]) greater than 20 µM and an IC50 (HL-60 [6]) greater than 20 µM. The IC50 [7] was greater than 20 µM, the IC50 (HL-60 [8]) was 5.8 µM and the IC50 (MCF7 [9]) was greater than 20 µM. It also gave an IC50 (MCF7 [10]) greater than 20 µM.

In the case of `CCOC(=O)c1[nH]c(C)c2c1CCc1cc(S(=O)(=O)c3ccccc3)c(=O)[nH]c1-2`, the IC50 (Jurkat [1]) is reported as 10 µM, the IC50 (LoVo [2]) is reported as 13.6 µM and the IC50 [3] is reported as 15 µM. For the same molecule, the IC50 (Jurkat [4]) was 18 µM, the IC50 (LoVo [5]) was 17.5 µM and the IC50 (HL-60 [6]) was 13.7 µM. For the same molecule, the IC50 [7] was greater than 20 µM, the IC50 (HL-60 [8]) was 9.1 µM and the IC50 (MCF7 [9]) was greater than 20 µM. It also gave an IC50 (MCF7 [10]) greater than 20 µM.

With `O=c1ccc2ccc3occc3c2o1` [ANGELICIN] the IC50 (LoVo [2]) was 1.1 µM, the IC50 [3] was 0.9 µM and the IC50 (LoVo [5]) was 4 µM. The IC50 [7] was 4.2 µM.
